Assay results reported in article PMC4894453 (Scientific Reports, 2014).
≈ marks a conversion by molar mass, not a printed value.

Columns and labels:
S. aureus Newman = experiment: Membrane potential by flow cytometry with DiOC2; format: cell-based, Staphylococcus aureus; settings: 10 μM, 30 min, DiOC2(3)
Procedure, shortened: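 Exponential-phase S. aureus Newman (OD600 ≈ 0.3, Mueller-Hinton II broth) treated with test compound at 100, 10 or 1 μM for 30 min at 37°C. Cells stained 5 min with 30 μM DiOC2(3) and run on flow cytometry (10,000 events, 488 nm excitation, green and red emission). Red/green fluorescence ratio histograms compared. CCCP was the positive control; at least two independent samples.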

[1] = tested on: Enterococcus faecalis ATCC 33186; experiment: MIC, microbroth dilution, Enterococcus faecalis; format: cell-based; settings: Enterococcus faecalis, ATCC33186, read-out: MIC against Gram-positive bacteria, EF, Enterococcus faecalis ATCC 33186; Mueller-Hinton broth, 18–20 h
[2] = tested on: Streptococcus pyogenes ATCC 700294; experiment: MIC, microbroth dilution, Streptococcus pyogenes; format: cell-based; settings: Streptococcus pyogenes, ATCC700294, read-out: MIC against Gram-positive bacteria, SP
[3] = tested on: Streptococcus pneumoniae R6; experiment: MIC, microbroth dilution, Streptococcus pneumoniae; format: cell-based; settings: Streptococcus pneumoniae, R6, read-out: MIC against Gram-positive bacteria, SPn
Procedure, shortened: (§1)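 CLSI microbroth dilution in Mueller-Hinton broth. Test compound at final 200–0.1 μg/ml, diluted from 10 mg/ml DMSO stocks. Plates incubated 18–20 h. MIC is the lowest concentration preventing visible growth.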

[4] = tested on: Bacillus anthracis sterne; experiment: microbe, parasite or virus in culture; format: cell-based; settings: Bacillus anthracis, read-out: MIC against Gram-positive bacteria, BA
[5] = tested on: Bacillus subtilis ATCC 23857; experiment: MIC, microbroth dilution, Bacillus subtilis; format: cell-based; settings: Bacillus subtilis, ATCC23857, read-out: MIC against Gram-positive bacteria, BS
Procedure, shortened: as §1

[6] = tested on: Clostridium difficile BAA 1803; experiment: MIC, microbroth dilution, anaerobic, Clostridium difficile; format: cell-based; settings: Clostridioides difficile, BAA1803, 24 h, read-out: MIC against Gram-positive bacteria, CD, Clostridium difficile BAA 1803; Brain-heart infusion broth, 24 h, anaerobic
[7] = tested on: methicillin-resistant Staphylococcus aureus N315; experiment: MIC, microbroth dilution, MRSA; format: cell-based; settings: Staphylococcus aureus, MRSA, read-out: MIC against Gram-positive bacteria, MRSA
Procedure, shortened: as §1

[8] = tested on: Vero cells (kidney epithelial cells; ATCC CCL-81); experiment: Cytotoxicity, CellTiter-Glo viability; format: cell-based; settings: for Selectivity index: Cytotox IC50/MIC against methicillin-susceptible S. aureus Newman
Procedure, shortened: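 Vero kidney epithelial cells exposed 72 h to test compound (final 200–0.1 μg/ml in DMEM; diluted from 10 mg/ml DMSO stocks). Viability read by CellTiter-Glo luminescence. IC50 is the concentration giving 50% viability loss, from curve fitting. Selectivity index is the cytotoxic IC50 divided by the MIC against S. aureus Newman.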

N#CC(C#N)=NNc1cccc(Cl)c1 [CCCP, carbonyl cyanide m-chlorophenyl hydrazone, reference compound]
dissipation of the membrane potential (S. aureus Newman): complete dissipation of the membrane potential

CCCCCCC/C=C/C(=O)N1C(=O)/C(=C(\O)c2ccncc2)C(=O)C1CC(C)C (stereo not shown) [Compound 8, (Z)-1-((E)-dec-2-enoyl)-3-(hydroxy(pyridin-4-yl)methylene)-5-isobutylpyrrolidine-2,4-dione]
MIC [1]: 50 µg/mL (≈ 121 µM)
MIC [2]: 100 µg/mL (≈ 242 µM)
MIC [3]: 25 µg/mL (≈ 60.6 µM)
MIC [4]: 50 µg/mL (≈ 121 µM)
MIC [5]: 100 µg/mL (≈ 242 µM)
MIC [6]: 0.5 µg/mL (≈ 1.21 µM)
MIC [7]: 12.5 µg/mL (≈ 30.3 µM)
Selectivity index [8]: 5

CCCCCCC/C=C/C(=O)N1C(=O)/C(=C(\O)C2CCNCC2)C(=O)C1CC(C)C (stereo not shown) [Compound 9, (Z)-1-((E)-dec-2-enoyl)-3-(hydroxy(piperidin-4-yl)methylene)-5-isobutylpyrrolidine-2,4-dione]
MIC [1]: 50 µg/mL (≈ 119 µM)
MIC [2]: 100 µg/mL (≈ 239 µM)
MIC [3]: 50 µg/mL (≈ 119 µM)
MIC [4]: 12.5 µg/mL (≈ 29.9 µM)
MIC [5]: 12.5 µg/mL (≈ 29.9 µM)
MIC [6]: 8 µg/mL (≈ 19.1 µM)
MIC [7]: 50 µg/mL (≈ 119 µM)
Selectivity index [8]: 2
dissipation of the membrane potential (S. aureus Newman): reduced their ability to dissipate the membrane potential

CCCCCCC/C=C/C(=O)N1C(=O)/C(=C(\O)c2ccc(OCOCCOC)cc2)C(=O)C1CC(C)C (stereo not shown) [Compound 11, (Z)-1-((E)-dec-2-enoyl)-3-(hydroxy(4-((2-methoxyethoxy)methoxy)phenyl)methylene)-5-isobutylpyrrolidine-2,4-dione]
MIC [1]: 0.78 µg/mL (≈ 1.51 µM)
MIC [2]: 25 µg/mL (≈ 48.5 µM)
MIC [3]: 12.5 µg/mL (≈ 24.2 µM)
MIC [4]: 0.2 µg/mL (≈ 0.388 µM)
MIC [5]: 1.56 µg/mL (≈ 3.03 µM)
MIC [6]: 0.25 µg/mL (≈ 0.485 µM)
MIC [7]: 0.2 µg/mL (≈ 0.388 µM)
Selectivity index [8]: 25

CCCCCCC/C=C/C(=O)N1C(=O)/C(=C(\O)c2ccc(O)cc2)C(=O)C1CC(C)C (stereo not shown) [Compound 12, (Z)-1-((E)-dec-2-enoyl)-3-(hydroxy(4-hydroxyphenyl)methylene)-5-isobutylpyrrolidine-2,4-dione]
MIC [1]: 12.5 µg/mL (≈ 29.2 µM)
MIC [2]: 50 µg/mL (≈ 117 µM)
MIC [3]: 50 µg/mL (≈ 117 µM)
MIC [4]: 0.78 µg/mL (≈ 1.82 µM)
MIC [5]: 3.13 µg/mL (≈ 7.32 µM)
MIC [6]: 2 µg/mL (≈ 4.68 µM)
MIC [7]: 6.25 µg/mL (≈ 14.6 µM)
Selectivity index [8]: 9

CCCCCCC/C=C/C(=O)N1CC(=O)/C(=C(\C)O)C1=O [Compound 14, (Z)-1-((E)-dec-2-enoyl)-3-(1-hydroxyethylidene)pyrrolidine-2,4-dione]
MIC [1]: 6.25 µg/mL (≈ 21.3 µM)
MIC [2]: 50 µg/mL (≈ 170 µM)
MIC [3]: 12.5 µg/mL (≈ 42.6 µM)
MIC [4]: 1.56 µg/mL (≈ 5.32 µM)
MIC [5]: 12.5 µg/mL (≈ 42.6 µM)
MIC [6]: 2 µg/mL (≈ 6.82 µM)
MIC [7]: 3.2 µg/mL (≈ 10.9 µM)
Selectivity index [8]: 3

CCCCCCC/C=C/C(=O)N1C(=O)/C(=C(/C)O)C(=O)C1CO (stereo not shown) [Compound 15, (Z)-1-((E)-dec-2-enoyl)-3-(1-hydroxyethylidene)-5-(hydroxymethyl)pyrrolidine-2,4-dione]
MIC [1]: 100 µg/mL (≈ 309 µM)
MIC [2]: 50 µg/mL (≈ 155 µM)
MIC [3]: 100 µg/mL (≈ 309 µM)
MIC [4]: > 200 µg/mL
MIC [5]: 200 µg/mL (≈ 618 µM)
MIC [6]: 64 µg/mL (≈ 198 µM)
MIC [7]: > 200 µg/mL
Selectivity index [8]: 1

CCCCCCC/C=C/C(=O)N1C(=O)/C(=C(/C)O)C(=O)C1CCC(=O)O (stereo not shown) [Compound 16, 3-((Z)-1-((E)-dec-2-enoyl)-4-(1-hydroxyethylidene)-3,5-dioxopyrrolidin-2-yl)propanoic acid]
MIC [1]: 25 µg/mL (≈ 68.4 µM)
MIC [2]: 50 µg/mL (≈ 137 µM)
MIC [3]: 25 µg/mL (≈ 68.4 µM)
MIC [4]: > 200 µg/mL
MIC [5]: 50 µg/mL (≈ 137 µM)
MIC [6]: > 64 µg/mL
MIC [7]: > 200 µg/mL
Selectivity index [8]: 1

CCCCCCC/C=C/C(=O)N1C(=O)/C(=C(/C)O)C(=O)C1Cc1ccc(O)cc1 (stereo not shown) [Compound 19, (Z)-1-((E)-dec-2-enoyl)-5-(4-hydroxybenzyl)-3-(1-hydroxyethylidene)pyrrolidine-2,4-dione]
MIC [1]: 50 µg/mL (≈ 125 µM)
MIC [2]: 50 µg/mL (≈ 125 µM)
MIC [3]: 25 µg/mL (≈ 62.6 µM)
MIC [4]: 200 µg/mL (≈ 501 µM)
MIC [5]: 50 µg/mL (≈ 125 µM)
MIC [6]: 32 µg/mL (≈ 80.1 µM)
MIC [7]: 25 µg/mL (≈ 62.6 µM)
Selectivity index [8]: 2
Cytotox IC50 ([8]; Vero kidney cells, 72 h, 50% reduction of viability): 93.53 µg/mL
